In brackets after ≈: the same amount, converted by molar mass.
Experiments:
Enterococcus faecalis = assay: Minimal inhibitory concentration was evaluated against VanA Fs[…]; assay type: functional
Enterococcus sp. = assay: Minimal inhibitory concentration was evaluated against VanB (ATCC 51575); assay type: functional, enterococcus strain
Outline: (§1)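 MICs were determined by the NCCLS broth microdilution method. The strain panel included MSSA ATCC 13709, VanA E. faecium KPB-01, VanA E. faecalis MGH-01 and VanB ATCC 51575.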

Enterococcus faecium = assay: Minimal inhibitory concentration was evaluated against VanA Fm […]; assay type: functional
Staphylococcus aureus [1] = assay: Minimal inhibitory concentration was evaluated against methicillin-resistant Staphylococcus aureus (ATCC 33591); assay type: functional
Outline: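 NCCLS broth microdilution susceptibility test, in vitro, against the MRSA strain ATCC 33591 as part of a Gram-positive panel with MSSA and vancomycin-resistant enterococci. Read-out is the minimal inhibitory concentration.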

Staphylococcus aureus [2] = assay: Minimal inhibitory concentration was evaluated against Staphylococcus aureus MSSA (ATCC 13709); assay type: functional; outline: as §1
Rattus norvegicus [3] = assay: Compound was evaluated for percent dose tissue distribution 24 hours after a 50 mg/kg dose was administered intravenously in liver; assay type: ADME, organism-based; design: dose 50 mg/kg, route intravenous; details: in vivo, iv
Outline: (§2)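 Male Sprague–Dawley rats were given a single intravenous dose of 50 mg/kg. Tissue or urine levels were determined 24 h after dosing.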

Rattus norvegicus [4] = assay: Compound was evaluated for tissue distribution 24 hours after a 50 mg/kg dose was administered intravenously in rat kidney; assay type: ADME, organism-based; design: dose 50 mg/kg, route intravenous; details: in vivo, iv; outline: as §2
[5] = Compound was evaluated for tissue distribution 24 hours after a 50 mg/kg dose was administered intravenously in urine; assay type: ADME, organism-based; design: dose 50 mg/kg, route intravenous; details: rat, iv; outline: as §2
Rattus norvegicus [6] = assay: Compound was evaluated for percent thiol tissue distribution 24 hours after a 50 mg/kg dose was administered intravenously in urine; assay type: ADME, organism-based; design: dose 50 mg/kg, route intravenous; details: in vivo, iv
Outline: (§3)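 Male Sprague–Dawley rats were dosed intravenously at 50 mg/kg and urine was sampled 24 h later. The metabolite percentage was calculated from the peak area ratio of the metabolite peak to the parent peak.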

Rattus norvegicus [7] = assay: Compound was evaluated for percent dimer tissue distribution 24 hours after a 50 mg/kg dose was administered intravenously in urine; assay type: ADME, organism-based; design: dose 50 mg/kg, route intravenous; details: in vivo, iv; outline: as §3

| Compound | MIC (Enterococcus faecalis) [µg/mL] | MIC (Enterococcus sp.) [µg/mL] | MIC (Enterococcus faecium) [µg/mL] | MIC (Staphylococcus aureus [1]) [µg/mL] | MIC (Staphylococcus aureus [2]) [µg/mL] | Dose (Rattus norvegicus [3]) [%] | Dose (Rattus norvegicus [4]) [%] | dose excreted at 24 h [5] [%] | Dose (Rattus norvegicus [6]) [%] | Dose (Rattus norvegicus [7]) [%] |
| --- | --- | --- | --- | --- | --- | --- | --- | --- | --- | --- |
| CCCCCCCCCCSSCCNC1(C)CC(OC2C(Oc3c4cc5cc3Oc3ccc(cc3Cl)[C@@H](O)[C@@H](NC(=O)[C@@H](CC(C)C)NC)C(=O)N[C@@H](CC(N)=O)C(=O)N[C@H]5C(=O)N[C@H]3C(=O)N[C@H](C(=O)N[C@H](C(=O)O)c5cc(O)cc(O)c5-c5cc3ccc5O)[C@H](O)c3ccc(c(Cl)c3)O4)OC(O)C(O)C2O)OC(C)C1O (stereo not given in full) | 3.1 (≈ 1.86 µM) | 0.6 (≈ 0.36 µM) | 3.1 (≈ 1.86 µM) | 2.4 (≈ 1.44 µM) | 1.2 (≈ 0.72 µM) | – | – | – | – | – |
| CCCCCCCCCCNCCN[C@@]1(C)C[C@H](O[C@@H]2[C@@H](Oc3c4cc5cc3Oc3ccc(cc3Cl)[C@@H](O)[C@@H](NC(=O)[C@@H](CC(C)C)NC)C(=O)N[C@@H](CC(N)=O)C(=O)N[C@H]5C(=O)N[C@H]3C(=O)N[C@H](C(=O)N[C@H](C(=O)O)c5cc(O)cc(O)c5-c5cc3ccc5O)[C@H](O)c3ccc(c(Cl)c3)O4)O[C@@H](CO)[C@H](O)[C@@H]2O)O[C@H](C)[C@H]1O | 3.6 (≈ 2.21 µM) | 1.8 (≈ 1.1 µM) | 4.1 (≈ 2.51 µM) | 0.4 (≈ 0.245 µM) | 0.4 (≈ 0.245 µM) | 37 | 22 | 16 | – | – |
| CCCCCCCCCSSCCN[C@@]1(C)C[C@H](O[C@@H]2[C@@H](Oc3c4cc5cc3Oc3ccc(cc3Cl)[C@@H](O)[C@@H](NC(=O)[C@@H](CC(C)C)NC)C(=O)N[C@@H](CC(N)=O)C(=O)N[C@H]5C(=O)N[C@H]3C(=O)N[C@H](C(=O)N[C@H](C(=O)O)c5cc(O)cc(O)c5-c5cc3ccc5O)[C@H](O)c3ccc(c(Cl)c3)O4)O[C@@H](CO)[C@H](O)[C@@H]2O)O[C@H](C)[C@H]1O | 3.1 (≈ 1.86 µM) | 1.2 (≈ 0.72 µM) | 6.3 (≈ 3.78 µM) | 0.6 (≈ 0.36 µM) | 0.3 (≈ 0.18 µM) | – | – | – | – | – |
| CCCCCCCCSSCCCN[C@@]1(C)C[C@H](O[C@@H]2[C@@H](Oc3c4cc5cc3Oc3ccc(cc3Cl)[C@@H](O)[C@@H](NC(=O)[C@@H](CC(C)C)NC)C(=O)N[C@@H](CC(N)=O)C(=O)N[C@H]5C(=O)N[C@H]3C(=O)N[C@H](C(=O)N[C@H](C(=O)O)c5cc(O)cc(O)c5-c5cc3ccc5O)[C@H](O)c3ccc(c(Cl)c3)O4)O[C@@H](CO)[C@H](O)[C@@H]2O)O[C@H](C)[C@H]1O | 3.8 (≈ 2.28 µM) | 1.8 (≈ 1.08 µM) | 4.7 (≈ 2.82 µM) | 0.4 (≈ 0.24 µM) | 3.1 (≈ 1.86 µM) | 4.9 | 0.5 | 1 | 2.3 | 15 |
| CN[C@H](CC(C)C)C(=O)N[C@H]1C(=O)N[C@@H](CC(N)=O)C(=O)N[C@H]2C(=O)N[C@H]3C(=O)N[C@H](C(=O)N[C@H](C(=O)O)c4cc(O)cc(O)c4-c4cc3ccc4O)[C@H](O)c3ccc(c(Cl)c3)Oc3cc2cc(c3O[C@H]2O[C@@H](CO)[C@H](O)[C@H](O)[C@@H]2OC2C[C@](C)(NCCCSSCCCN[C@]3(C)C[C@@H](O[C@H]4[C@H](Oc5c6cc7cc5Oc5ccc(cc5Cl)[C@@H](O)[C@@H](NC(=O)[C@@H](CC(C)C)NC)C(=O)N[C@@H](CC(N)=O)C(=O)N[C@H]7C(=O)N[C@H]5C(=O)N[C@H](C(=O)N[C@H](C(=O)O)c7cc(O)cc(O)c7-c7cc5ccc7O)[C@H](O)c5ccc(c(Cl)c5)O6)O[C@H](CO)[C@@H](O)[C@H]4O)O[C@@H](C)[C@@H]3O)[C@H](O)[C@@H](C)O2)Oc2ccc(cc2Cl)[C@H]1O (stereo not given in full) | 12.5 (≈ 4.11 µM) | 4.7 (≈ 1.54 µM) | 6.3 (≈ 2.07 µM) | 18.8 (≈ 6.17 µM) | 6.3 (≈ 2.07 µM) | – | – | – | – | – |
| CCCCCCCCCCCCCN[C@@]1(C)C[C@H](O[C@@H]2[C@@H](Oc3c4cc5cc3Oc3ccc(cc3Cl)[C@@H](O)[C@@H](NC(=O)[C@@H](CC(C)C)NC)C(=O)N[C@@H](CC(N)=O)C(=O)N[C@H]5C(=O)N[C@H]3C(=O)N[C@H](C(=O)N[C@H](C(=O)O)c5cc(O)cc(O)c5-c5cc3ccc5O)[C@H](O)c3ccc(c(Cl)c3)O4)O[C@@H](CO)[C@H](O)[C@@H]2O)O[C@H](C)[C@H]1O | 3.8 (≈ 2.33 µM) | 1.6 (≈ 0.981 µM) | 4.1 (≈ 2.51 µM) | 1.5 (≈ 0.919 µM) | 2.8 (≈ 1.72 µM) | 70 | 3.4 | 0.4 | – | – |
| CCCCCCCCSSCCN[C@@]1(C)C[C@H](O[C@@H]2[C@@H](Oc3c4cc5cc3Oc3ccc(cc3Cl)[C@@H](O)[C@@H](NC(=O)[C@@H](CC(C)C)NC)C(=O)N[C@@H](CC(N)=O)C(=O)N[C@H]5C(=O)N[C@H]3C(=O)N[C@H](C(=O)N[C@H](C(=O)O)c5cc(O)cc(O)c5-c5cc3ccc5O)[C@H](O)c3ccc(c(Cl)c3)O4)O[C@@H](CO)[C@H](O)[C@@H]2O)O[C@H](C)[C@H]1O | 4.7 (≈ 2.84 µM) | 2.4 (≈ 1.45 µM) | 6.3 (≈ 3.81 µM) | 0.2 (≈ 0.121 µM) | 0.2 (≈ 0.121 µM) | – | – | – | – | – |
| CCCCCCCCCSSCCCN[C@@]1(C)C[C@H](O[C@@H]2[C@@H](Oc3c4cc5cc3Oc3ccc(cc3Cl)[C@@H](O)[C@@H](NC(=O)[C@@H](CC(C)C)NC)C(=O)N[C@@H](CC(N)=O)C(=O)N[C@H]5C(=O)N[C@H]3C(=O)N[C@H](C(=O)N[C@H](C(=O)O)c5cc(O)cc(O)c5-c5cc3ccc5O)[C@H](O)c3ccc(c(Cl)c3)O4)O[C@@H](CO)[C@H](O)[C@@H]2O)O[C@H](C)[C@H]1O | 3.6 (≈ 2.14 µM) | 1.8 (≈ 1.07 µM) | 4.1 (≈ 2.44 µM) | 1.2 (≈ 0.714 µM) | 0.6 (≈ 0.357 µM) | – | – | – | – | – |
| CN[C@H](CC(C)C)C(=O)N[C@H]1C(=O)N[C@@H](CC(N)=O)C(=O)N[C@H]2C(=O)N[C@H]3C(=O)N[C@H](C(=O)N[C@H](C(=O)O)c4cc(O)cc(O)c4-c4cc3ccc4O)[C@H](O)c3ccc(c(Cl)c3)Oc3cc2cc(c3O[C@@H]2O[C@H](CO)[C@@H](O)[C@H](O)[C@H]2O[C@H]2C[C@](C)(N)[C@H](O)[C@H](C)O2)Oc2ccc(cc2Cl)[C@H]1O [VANCOMYCIN] | > 256 | > 256 | > 256 | – | 0.7 (≈ 0.483 µM) | – | – | – | – | – |
